Data set [1] relates to Felis catus. As to the kind of experiment: Dose estimated to produce a fall in mean blood pressure of anesthetized cat at 10 min after administration. It is filed as functional. In short, it runs like this: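 Cats (2.5–4.0 kg, either sex), ether induction, chloralose 70 mg/kg iv maintenance. Compound in distilled water or propylene glycol given via femoral vein at 0.01–10 mg/kg. Fall in mean arterial pressure read 10 min post-dose; ED25 (dose for 25 mmHg fall) calculated from log dose–response curve.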

Data set [2] concerns Felis catus. As to the kind of experiment: Dose estimated to produce 25 mm Hg fall in mean systemic blood pressure of anesthetized cat at 10 min after administration. It is filed as functional.
The species named for data set [3] is Rattus norvegicus. As to the kind of experiment: Delta BP refers to difference in systolic blood pressure of SH rats. The format is functional, Artery. Put shortly:
(§1)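 Male spontaneously hypertensive rats (Wistar–Okamoto, 250–300 g, 12–16 weeks), conscious. Dosed orally once daily for 5 days in 0.9% NaCl or 0.5% carboxymethylcellulose (10 mL/kg); vehicle control group. Rats warmed at 37–38 °C for 10 min, then systolic pressure taken by tail-cuff (piezoelectric pulse detection). ΔBP = pre-first-dose minus 2 h after fifth dose; mean ± SEM, six animals.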

Data set [4] concerns Rattus norvegicus. As to the kind of experiment: Difference in systolic blood pressure of SH rats observed prior to the first application and 2 hr after the fifth application at the oral dose of 25 mg/kg was expressed as Delta BP. The format is functional, Artery. Put shortly:
as §1

The species entered for data set [5] is Rattus norvegicus. As to the kind of experiment: Evaluated for antihypertensive activity in hypertensive(SH) rat.
For data set [6], the system named is Felis catus. As to the kind of experiment: Duration for hypotensive action in cats after administering 10 ug/kg intravenously. The format is functional. In short, it runs like this: (§2)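 Cats (2.5–4.0 kg, either sex) under ether, maintained on chloralose 70 mg/kg iv. Dosing by femoral vein catheter at 10, 25 or 50 µg/kg. Records initial BP, peak fall in mean arterial pressure, percent hypotension and response duration. Mean ± SEM, five experiments per dose.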

The subject of data set [7] is Felis catus. As to the kind of experiment: Duration for hypotensive action in cats after administering 25 ug/kg intravenously. It is filed as functional. In short, it runs like this: as §2
Data set [8] relates to Felis catus. As to the kind of experiment: Duration for hypotensive action in cats after administering 50 ug/kg intravenously. It is filed as functional. In short, it runs like this:
as §2

Data set [9] has as its system Felis catus. As to the kind of experiment: Blood pressure lowering activity in anesthetized cats after intravenous administration of […] of compound. The format is functional.
Data set [10] concerns Felis catus. As to the kind of experiment: Hypotensive activity of compound was evaluated by measuring fall in blood pressure in cats after administering 10 ug/kg intravenously. It is filed as functional. In short, it runs like this:
as §2

The test system of data set [11] is Felis catus. As to the kind of experiment: Hypotensive activity of compound was evaluated by measuring fall in blood pressure in cats after administering 25 ug/kg intravenously. It is filed as functional. In short, it runs like this: as §2
Data set [12] concerns Felis catus. As to the kind of experiment: Hypotensive activity of compound was evaluated by measuring fall in blood pressure in cats after administering 50 ug/kg intravenously. It is filed as functional. In short, it runs like this: as §2
The test system of data set [13] is Felis catus. As to the kind of experiment: Hypotensive activity of compound was evaluated by measuring initial blood pressure in cats after administering 10 ug/kg intravenously. The format is functional. Put shortly:
as §2

Data set [14] relates to Felis catus. As to the kind of experiment: Hypotensive activity of compound was evaluated by measuring initial blood pressure in cats after administering 25 ug/kg intravenously. The format is functional. Put shortly: as §2
The test system of data set [15] is Felis catus. As to the kind of experiment: Hypotensive activity of compound was evaluated by measuring initial blood pressure in cats after administering 50 ug/kg intravenously. It is filed as functional. Put shortly: as §2
For data set [16], the system named is Felis catus. As to the kind of experiment: Percent hypotension was determined in cats after administering 10 ug/kg intravenously. It is filed as functional. Put shortly:
as §2

The test system of data set [17] is Felis catus. As to the kind of experiment: Percent hypotension was determined in cats after administering 25 ug/kg intravenously. It is filed as functional. Put shortly: as §2
In data set [18] the test system is Felis catus. As to the kind of experiment: Percent hypotension was determined in cats after administering 50 ug/kg intravenously. The format is functional. In short, it runs like this: as §2
Data set [19] deals with Canis familiaris. As to the kind of experiment: Hypotensive activity of compound was evaluated by measuring fall in blood pressure in dogs after administering 100 ug/kg intravenously. It is filed as functional, Canis lupus familiaris. Put shortly: (§3)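 Mongrel dogs (10–16 kg, either sex) anesthetized with pentobarbitone sodium 35 mg/kg iv. Dosing by femoral vein catheter at 25, 50 or 100 µg/kg. Records initial BP, maximal fall in mean arterial pressure, percent hypotension and duration. Mean ± SEM, 3–8 experiments per dose.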

For data set [20], the system named is Canis familiaris. As to the kind of experiment: Hypotensive activity of compound was evaluated by measuring fall in blood pressure in dogs after administering 25 ug/kg intravenously. It is filed as functional, Canis lupus familiaris. In short, it runs like this:
as §3

Data set [21] has as its system Canis familiaris. As to the kind of experiment: Hypotensive activity of compound was evaluated by measuring fall in blood pressure in dogs after administering 50 ug/kg intravenously. It is filed as functional, Canis lupus familiaris. Put shortly:
as §3

Data set [22] concerns Canis familiaris. As to the kind of experiment: Hypotensive activity of compound was evaluated by measuring initial blood pressure in dogs after administering 100 ug/kg intravenously. The format is functional, Canis lupus familiaris. Put shortly: as §3
Data set [23] concerns Canis familiaris. As to the kind of experiment: Hypotensive activity of compound was evaluated by measuring initial blood pressure in dogs after administering 25 ug/kg intravenously. It is filed as functional, Canis lupus familiaris. In short, it runs like this: as §3
Data set [24] relates to Canis familiaris. As to the kind of experiment: Hypotensive activity of compound was evaluated by measuring initial blood pressure in dogs after administering 50 ug/kg intravenously. It is filed as functional, Canis lupus familiaris. In short, it runs like this:
as §3

Data set [25] deals with Canis familiaris. As to the kind of experiment: Duration for hypotensive action in dogs after administering 100 ug/kg intravenously. It is filed as functional, Canis lupus familiaris. Put shortly:
as §3

Data set [26] concerns Canis familiaris. As to the kind of experiment: Duration for hypotensive action in dogs after administering 25 ug/kg intravenously. It is filed as functional, Canis lupus familiaris. Put shortly: as §3
Data set [27] relates to Canis familiaris. As to the kind of experiment: Duration for hypotensive action in dogs after administering 50 ug/kg intravenously. It is filed as functional, Canis lupus familiaris. In short, it runs like this:
as §3

Data set [28] relates to Canis familiaris. As to the kind of experiment: Percent hypotension was determined in dogs after administering 100 ug/kg intravenously. It is filed as functional, Canis lupus familiaris. Put shortly: as §3
The test system of data set [29] is Canis familiaris. As to the kind of experiment: Percent hypotension was determined in dogs after administering 25 ug/kg intravenously. It is filed as functional, Canis lupus familiaris. Put shortly: as §3
Data set [30] has as its system Canis familiaris. As to the kind of experiment: Percent hypotension was determined in dogs after administering 50 ug/kg intravenously. It is filed as functional, Canis lupus familiaris. Put shortly: as §3
A short description of data set [31]: Compound was tested for toxicity in mice after intraperitoneal administration. It is filed as organism-based. The note with it: mouse, in vivo, ip. In short, it runs like this: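 Mice (18–22 g), either sex. Compound dissolved in distilled water or suspended in 0.5% (carboxymethyl)cellulose and given ip at 10, 30, 100, 300 and 1000 mg/kg, 1 mL/100 g body weight. Animals observed for 48 h; approximate LD50 calculated by the Campbell and Richter method.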

Data set [32] deals with Oryctolagus cuniculus. As to the kind of experiment: Hypotensive activity of compound was evaluated by measuring fall in blood pressure in rabbits after administering 25 ug/kg intravenously. It is filed as functional. In short, it runs like this: (§4)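 Anesthetized rabbits. Dosing by femoral vein catheter at 10, 25 or 50 µg/kg. Records initial BP, maximal fall in mean arterial pressure, percent hypotension and duration of hypotension. Mean ± SEM, 6–7 experiments per dose.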

The test system of data set [33] is Oryctolagus cuniculus. As to the kind of experiment: Hypotensive activity of compound was evaluated by measuring fall in blood pressure in rabbits after administering 50 ug/kg intravenously. It is filed as functional. Put shortly: as §4
Data set [34] concerns Oryctolagus cuniculus. As to the kind of experiment: Hypotensive activity of compound was evaluated by measuring initial blood pressure in rabbits after administering 10 ug/kg intravenously. The format is functional. In short, it runs like this:
as §4

The subject of data set [35] is Oryctolagus cuniculus. As to the kind of experiment: Hypotensive activity of compound was evaluated by measuring initial blood pressure in rabbits after administering 25 ug/kg intravenously. The format is functional. Put shortly:
as §4

The test system of data set [36] is Oryctolagus cuniculus. As to the kind of experiment: Hypotensive activity of compound was evaluated by measuring fall in blood pressure in rabbits after administering 10 ug/kg intravenously. It is filed as functional. In short, it runs like this: as §4
The test system of data set [37] is Oryctolagus cuniculus. As to the kind of experiment: Duration for hypotensive action in rabbits after administering 10 ug/kg intravenously. The format is functional. Put shortly: as §4
In data set [38] the test system is Oryctolagus cuniculus. As to the kind of experiment: Duration for hypotensive action in rabbits after administering 25 ug/kg intravenously. It is filed as functional. Put shortly: as §4
The subject of data set [39] is Oryctolagus cuniculus. As to the kind of experiment: Duration for hypotensive action in rabbits after administering 50 ug/kg intravenously. The format is functional. Put shortly: as §4
The test system of data set [40] is Oryctolagus cuniculus. As to the kind of experiment: Percent hypotension was determined in rabbits after administering 10 ug/kg intravenously. It is filed as functional. In short, it runs like this: as §4
Data set [41] deals with Oryctolagus cuniculus. As to the kind of experiment: Percent hypotension was determined in rabbits after administering 25 ug/kg intravenously. It is filed as functional. Put shortly: as §4
Data set [42] deals with Oryctolagus cuniculus. As to the kind of experiment: Percent hypotension was determined in rabbits after administering 50 ug/kg intravenously. It is filed as functional. In short, it runs like this: as §4
The subject of data set [43] is Oryctolagus cuniculus. As to the kind of experiment: Hypotensive activity of compound was evaluated by measuring initial blood pressure in rabbits after administering 50 ug/kg intravenously. The format is functional. Put shortly:
as §4

In data set [44] the test system is Rattus norvegicus. As to the kind of experiment: Difference in systolic blood pressure of SH rats observed prior to the first application and 2 hr after the fifth application at the oral dose of 5 mg/kg was expressed as Delta BP. The format is functional, Artery. Put shortly:
as §1

With `COc1cc2c(cc1OC)-c1cc(N(C)c3c(F)cccc3F)nc(=O)n1CC2`, the figures for the ED25 in the data set on Felis catus [1] and in the data set on Felis catus [2] were 0.03 mg/kg and 6 mg/kg, respectively. Moreover, the Delta blood pressure in the data set filed under Rattus norvegicus [3] and with Rattus norvegicus [4] was 0 mmHg in each case. Further, in the data set listed under Rattus norvegicus [5], the Antihypertensive activity amounted to 10 mg/kg.

By LD50 is commonly meant the dose expected to kill half of the subjects tested. Take `COc1cc2c(cc1OC)-c1c/c(=N\c3c(C)cc(C)cc3C)n(C)c(=O)n1CC2.Cl` [TREQUINSIN HYDROCHLORIDE]: the Duration in the data set on Felis catus [6] is given as 16 min; with Felis catus [7], 45 min; in the data set on Felis catus [8] it was 82.5 min; in the data set with Canis familiaris [25], 140 min; with Canis familiaris [26], 50 min; with Canis familiaris [27], 98.3 min. The Duration in the data set with Oryctolagus cuniculus [37] is 20.7 min; in the data set on Oryctolagus cuniculus [38], 57.8 min; with Oryctolagus cuniculus [39], 70 min. Also, the ED25 in the data set with Felis catus [9] and in the data set with Felis catus [2] was 0.025 mg/kg throughout. The BP in the data set on Felis catus [10] is on record as 17 mmHg; with Felis catus [11] it was 25.8 mmHg; with Felis catus [12] it was 34.2 mmHg; with Felis catus [13], 110 mmHg; with Felis catus [14] it was 116 mmHg; with Felis catus [15] it was 125 mmHg. Moreover, the BP was found to be 56.1 mmHg in the data set on Canis familiaris [19]; 37.5 mmHg in the data set on Canis familiaris [20]; 40.8 mmHg in the data set on Canis familiaris [21]; 168.3 mmHg with Canis familiaris [22]; 168.8 mmHg in the data set with Canis familiaris [23]; 163.3 mmHg with Canis familiaris [24]. Also, the BP worked out at 26.4 mmHg in the data set on Oryctolagus cuniculus [32]; 24.2 mmHg in the data set with Oryctolagus cuniculus [33]; 93.8 mmHg in the data set with Oryctolagus cuniculus [34]; 89.6 mmHg in the data set on Oryctolagus cuniculus [35]; 17.4 mmHg in the data set with Oryctolagus cuniculus [36]; 84.2 mmHg in the data set with Oryctolagus cuniculus [43]. The Hypotension in the data set with Felis catus [16] is recorded as 16.8%; in the data set on Felis catus [17], 23.4%; with Felis catus [18], 28.6%; in the data set on Canis familiaris [28] it was 33.7%; with Canis familiaris [29], 22.9%; in the data set on Canis familiaris [30], 25.4%. For the same compound, the Hypotension worked out at 18.6% in the data set on Oryctolagus cuniculus [40], 29.9% in the data set on Oryctolagus cuniculus [41] and 28.5% in the data set on Oryctolagus cuniculus [42]. This compound returned an LD50 in [31] of 150 mg/kg. For the same compound, the Delta blood pressure in the data set on Rattus norvegicus [44] is recorded as -41 mmHg.

The values are drawn from ChEMBL document CHEMBL1122780, “Trequinsin, a potent new antihypertensive vasodilator in the series of 2-(arylimino)-3-alkyl-9,10-dimethoxy-3,4,6,7-tetrahydro-2H-py rim ido [6,1-a]isoquinolin-4-ones” (J Med Chem, 1984).
